Data on 24 compounds can be found in ChEMBL document CHEMBL1138080, “Design and synthesis of novel 2-amino-5-hydroxyindole derivatives that inhibit human 5-lipoxygenase” (J Med Chem, 2006).

Structures are written as SMILES. Where only a bound is given, the exact number is not on record here.

Assay [1] deals with T1, Polyunsaturated fatty acid 5-lipoxygenase (Homo sapiens) (UniProt P09917).
T1 sequence (whole entry): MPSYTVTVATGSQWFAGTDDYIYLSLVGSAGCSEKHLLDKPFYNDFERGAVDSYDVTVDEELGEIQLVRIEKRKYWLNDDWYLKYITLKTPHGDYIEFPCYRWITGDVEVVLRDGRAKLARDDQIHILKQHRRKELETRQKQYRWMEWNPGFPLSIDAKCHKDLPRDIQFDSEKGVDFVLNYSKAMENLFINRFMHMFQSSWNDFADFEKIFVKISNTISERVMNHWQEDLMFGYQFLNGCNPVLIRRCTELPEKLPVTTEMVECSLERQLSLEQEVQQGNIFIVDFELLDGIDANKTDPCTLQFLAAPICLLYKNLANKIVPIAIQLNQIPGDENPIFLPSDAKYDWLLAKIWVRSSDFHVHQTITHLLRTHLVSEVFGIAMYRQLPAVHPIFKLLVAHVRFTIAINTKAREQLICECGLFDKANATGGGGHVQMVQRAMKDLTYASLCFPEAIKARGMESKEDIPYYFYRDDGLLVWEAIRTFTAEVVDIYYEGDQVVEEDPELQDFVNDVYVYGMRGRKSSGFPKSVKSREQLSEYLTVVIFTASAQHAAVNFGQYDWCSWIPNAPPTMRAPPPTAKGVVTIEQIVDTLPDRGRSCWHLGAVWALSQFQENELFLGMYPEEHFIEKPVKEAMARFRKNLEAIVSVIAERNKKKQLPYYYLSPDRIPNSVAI
Nature of the assay: Inhibition of 5-LOX in A-23187-stimulated […] at 10 uM. The procedure, abridged:
(§1)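 Freshly isolated human PMNL (10^7 in 1 mL PBS with 1 mg/mL glucose and 1 mM CaCl2) were preincubated with compound at 37 °C. They were then stimulated with 2.5 µM ionophore A23187 for 10 min at 37 °C and stopped with methanol, with prostaglandin B1 added as standard.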

Assay [2] has as its target T2, Polyunsaturated fatty acid 5-lipoxygenase (Homo sapiens, UniProt P09917).
T2 sequence (P09917 whole entry): T1 sequence (whole entry)
The experiment in a line: Inhibition of 5-LOX in A23187 and arachidonic acid-stimulated […]. Summed up:
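Human PMNL (10^7/mL in PBS with glucose and 1 mM CaCl2) were preincubated with compound at 37 °C. They were then challenged with 2.5 µM A23187 plus 20 µM exogenous arachidonic acid for 10 min at 37 °C. The reaction was stopped with methanol and 5-LO products were quantified against a prostaglandin B1 standard.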

The target in assay [3] is T2, Polyunsaturated fatty acid 5-lipoxygenase. Nature of the assay: Inhibition of 5-LOX. The procedure, abridged:
(§2)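 5-LO was human recombinant, expressed in E. coli JM 109 (pT3-5LO). Lysis, ammonium sulfate precipitation and a 100000g spin gave the S100 supernatant used as enzyme source. The assay contained 1 mM ATP and test compound or DMSO vehicle, and the enzyme was incubated with 20 µM arachidonic acid.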

In assay [4] the target is T1, Polyunsaturated fatty acid 5-lipoxygenase (Homo sapiens). Nature of the assay: Inhibition of 5-LOX at 10 uM. The procedure, abridged:
as §2

For assay [5], the target named is T2, Polyunsaturated fatty acid 5-lipoxygenase. The experiment in a line: Inhibition of 5-LOX in A-23187-stimulated PNML. The procedure, abridged:
as §1

One may read the inhibition as the relative decrease from the control value, in per cent. Low values mean a response near the control, high ones a response far below the control. In turn, `CCOC(=O)c1c(N2CCCC2)[nH]c2ccc(O)cc12` displayed an inhibition in assay [1] of 0%.
The term IC50 denotes the midpoint of a concentration-inhibition curve. Consider `CCOC(=O)c1c(N2CCN(c3ccc(Cl)cc3)CC2)[nH]c2ccc(O)cc12`, for which the IC50 in assay [2] is 5.8 µM; in assay [3] it was 2.3 µM; in assay [5], 5 µM. For the same compound, the inhibition in assay [1] came out at 84%; in assay [4] it was 69%.
Regarding `CCOC(=O)c1c(NC(C)c2ccccc2)[nH]c2ccc(O)cc12` (stereo not given), the values for the IC50 in assay [2], in assay [3] and in assay [5] were 4.6 µM, 3 µM and 1.2 µM, respectively. Moreover, the inhibition in assay [1] was 94%; in assay [4] it was 72%.
As to `CCOC(=O)c1c(Nc2cccnc2)[nH]c2ccc(O)cc12`, the inhibition was 19% in assay [1] and 24% in assay [4].
On to `CCOC(=O)c1c(N2CCN(C)CC2)[nH]c2ccc(O)cc12`, for which, in assay [1], the inhibition is 0%.
On to `C=CCN(CC=C)c1[nH]c2ccc(O)cc2c1C(=O)OCC`, for which the IC50 was determined as 7.1 µM in assay [3] and 7.2 µM in assay [5]. The results for the inhibition in assay [1] and in assay [4] were 71% and 65%, respectively.
In the case of `CCOC(=O)c1c(N2CCCCC2)[nH]c2ccc(O)cc12`, the inhibition in assay [1] came out at 0%.
For `Nc1[nH]c2ccc(O)cc2c1C(=O)c1ccccc1`, in assay [1], the inhibition stood at 0%.
Consider `CC(=O)N(O)C/C=C/c1cccc(Oc2ccccc2)c1`, for which the inhibition stood at 93% in assay [1] and 86% in assay [4].
Take `CCOC(=O)c1c(N2CCOCC2)[nH]c2ccc(O)cc12`: the inhibition in assay [1] came to 0%.
As to `CCOC(=O)c1c(N2CCN(c3ccc(F)cc3)CC2)[nH]c2ccc(O)cc12`, the values for the inhibition in assay [1] and in assay [4] were 22% and 81%, respectively.
The compound `CC(=O)c1c(N)[nH]c2ccc(O)cc12` registered an inhibition in assay [1] of 0%.
In the case of `COC(=O)c1c(NC(C)c2ccccc2)[nH]c2ccccc12` (stereo not given), the inhibition in assay [1] came out at 48%; in assay [4], 42%.
With `CCOC(=O)c1c(Nc2ccc(C)cc2)[nH]c2ccc(O)cc12`, the IC50 is 5 µM in assay [3] and 5.2 µM in assay [5]. Also, the inhibition in assay [1] is 76%; in assay [4], 77%.
`N#Cc1c(N)[nH]c2ccc(O)cc12` showed an inhibition in assay [1] of 0%.
As to `CCOC(=O)c1c(Nc2cccc(Cl)c2)[nH]c2ccc(O)cc12`, the results for the IC50 in assay [3] and in assay [5] were 0.3 µM and 2.4 µM, respectively.
Consider `CCOC(=O)c1c(N2CCN(c3ccccc3)CC2)[nH]c2ccc(O)cc12`, for which the IC50 in assay [3] is 3.1 µM; in assay [5], over 20 µM. For the same compound, the inhibition in assay [1] worked out at 22%; in assay [4] it was 79%.
Turning to `CCOC(=O)c1c(N2CCN(c3ccccc3)CC2)n(C)c2ccc(OC)cc12`, the inhibition in assay [1] came to 14%; in assay [4] it was 36%.
Consider `CC(Nc1[nH]c2ccc(O)cc2c1C#N)c1ccccc1` (stereo not given), for which the IC50 came to 4.1 µM in assay [2], 10 µM in assay [3] and 2.8 µM in assay [5]. Further, the values for the inhibition in assay [1] and in assay [4] were 85% and 62%, respectively.
Consider `CCOC(=O)c1c(Nc2ccccc2)[nH]c2ccc(O)cc12`, for which the IC50 was determined as 2.3 µM in assay [3] and 7.3 µM in assay [5]. Further, the figures for the inhibition in assay [1] and in assay [4] were 65% and 80%, respectively.
With `CCOC(=O)c1c(N2CCN(Cc3ccccc3)CC2)[nH]c2ccc(O)cc12`, the inhibition in assay [1] stood at 15%; in assay [4], 61%.
On to `CCOC(=O)c1c(N(C)C)[nH]c2ccc(O)cc12`, for which the inhibition in assay [1] amounted to 0%.
With `CCOC(=O)c1c(NC(C)c2ccccc2)[nH]c2ccccc12` (stereo not given), the IC50 was found to be 5.9 µM in assay [2], 9.8 µM in assay [3] and 9.7 µM in assay [5]. Further, the results for the inhibition in assay [1] and in assay [4] were 53% and 51%, respectively.
With `COC(=O)c1c(NC(C)c2ccccc2)[nH]c2ccc(O)cc12` (racemic), the inhibition in assay [1] is 77%; in assay [4], 94%.
